Results from ChEMBL document CHEMBL1121923, “N2- and C-7 substituted actinomycin D analogues: synthesis, DNA-binding affinity, and biochemical and biological properties. Structure-activity relationship” (J Med Chem, 1981).

Organism: Bos taurus
Test: Thermal denaturation (deltaTm) of compound against calf thymus DNA was measured
Assay type: ADME
Conditions: cattle, in vitro
Method in brief: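 Calf thymus DNA (MW 100 000–500 000) in 0.01 M phosphate, 5 × 10^-3 M EDTA, pH 7.0; drug 7 × 10^-4 M, DNA nucleotide 7 × 10^-3 M; 259 nm absorbance read at 0.25–1.0 °C steps; Tm taken at 50% hyperchromicity; ΔTm = complex Tm minus DNA Tm.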
`Cc1c2oc3c(C)c(O)c(N)c(C(=O)N[C@@H]4C(=O)N[C@H](C(C)C)C(=O)N5CCC[C@H]5C(=O)N(C)CC(=O)N(C)[C@@H](C(C)C)C(=O)O[C@@H]4C)c3nc-2c(C(=O)N[C@@H]2C(=O)N[C@H](C(C)C)C(=O)N3CCC[C@H]3C(=O)N(C)CC(=O)N(C)[C@@H](C(C)C)C(=O)O[C@@H]2C)c/c1=N/Cc1ccc[nH]1` was tested, and the “Delta Tm” value was 15.8.
`CCCCOc1cc(C(=O)N[C@@H]2C(=O)N[C@H](C(C)C)C(=O)N3CCC[C@H]3C(=O)N(C)CC(=O)N(C)[C@@H](C(C)C)C(=O)O[C@@H]2C)c2nc3c(C(=O)N[C@@H]4C(=O)N[C@H](C(C)C)C(=O)N5CCC[C@H]5C(=O)N(C)CC(=O)N(C)[C@@H](C(C)C)C(=O)O[C@@H]4C)c(N)c(=O)c(C)c-3oc2c1C` was tested, and the “Delta Tm” value was 2.7.
In the case of `Cc1c2oc3c(C)c(O)c(N)c(C(=O)N[C@@H]4C(=O)N[C@H](C(C)C)C(=O)N5CCC[C@H]5C(=O)N(C)CC(=O)N(C)[C@@H](C(C)C)C(=O)O[C@@H]4C)c3nc-2c(C(=O)N[C@@H]2C(=O)N[C@H](C(C)C)C(=O)N3CCC[C@H]3C(=O)N(C)CC(=O)N(C)[C@@H](C(C)C)C(=O)O[C@@H]2C)cc1=N`, the “Delta Tm” value is reported as 8.2.
With `CCCCCCCCCCCNc1c(C(=O)N[C@@H]2C(=O)N[C@H](C(C)C)C(=O)N3CCC[C@H]3C(=O)N(C)CC(=O)N(C)[C@@H](C(C)C)C(=O)O[C@@H]2C)c2nc3c(C(=O)N[C@@H]4C(=O)N[C@H](C(C)C)C(=O)N5CCC[C@H]5C(=O)N(C)CC(=O)N(C)[C@@H](C(C)C)C(=O)O[C@@H]4C)ccc(C)c3oc-2c(C)c1=O` the “Delta Tm” value was 0.
With `Cc1c2oc3c(C)ccc(C(=O)N[C@@H]4C(=O)N[C@H](C(C)C)C(=O)N5CCC[C@H]5C(=O)N(C)CC(=O)N(C)[C@@H](C(C)C)C(=O)O[C@@H]4C)c3nc-2c(C(=O)N[C@@H]2C(=O)N[C@H](C(C)C)C(=O)N3CCC[C@H]3C(=O)N(C)CC(=O)N(C)[C@@H](C(C)C)C(=O)O[C@@H]2C)c(NCCCCCN)c1=O` the “Delta Tm” value was 1.1.
With `Cc1c2oc3c(C)ccc(C(=O)N[C@@H]4C(=O)N[C@H](C(C)C)C(=O)N5CCC[C@H]5C(=O)N(C)CC(=O)N(C)[C@@H](C(C)C)C(=O)O[C@@H]4C)c3nc-2c(C(=O)N[C@@H]2C(=O)N[C@H](C(C)C)C(=O)N3CCC[C@H]3C(=O)N(C)CC(=O)N(C)[C@@H](C(C)C)C(=O)O[C@@H]2C)c(NCCCCN)c1=O` the “Delta Tm” value was 1.8.
For `CCCCNc1c(C(=O)N[C@@H]2C(=O)N[C@H](C(C)C)C(=O)N3CCC[C@H]3C(=O)N(C)CC(=O)N(C)[C@@H](C(C)C)C(=O)O[C@@H]2C)c2nc3c(C(=O)N[C@@H]4C(=O)N[C@H](C(C)C)C(=O)N5CCC[C@H]5C(=O)N(C)CC(=O)N(C)[C@@H](C(C)C)C(=O)O[C@@H]4C)ccc(C)c3oc-2c(C)c1=O`, the “Delta Tm” value was 0.2.
For `Cc1c2oc3c(C)c(O)c(N)c(C(=O)N[C@@H]4C(=O)N[C@H](C(C)C)C(=O)N5CCC[C@H]5C(=O)N(C)CC(=O)N(C)[C@@H](C(C)C)C(=O)O[C@@H]4C)c3nc-2c(C(=O)N[C@@H]2C(=O)N[C@H](C(C)C)C(=O)N3CCC[C@H]3C(=O)N(C)CC(=O)N(C)[C@@H](C(C)C)C(=O)O[C@@H]2C)c/c1=N/Cc1ccccc1`, the “Delta Tm” value was 6.6.
`Cc1c2oc3c(C)c(O)c(N)c(C(=O)N[C@@H]4C(=O)N[C@H](C(C)C)C(=O)N5CCC[C@H]5C(=O)N(C)CC(=O)N(C)[C@@H](C(C)C)C(=O)O[C@@H]4C)c3nc-2c(C(=O)N[C@@H]2C(=O)N[C@H](C(C)C)C(=O)N3CCC[C@H]3C(=O)N(C)CC(=O)N(C)[C@@H](C(C)C)C(=O)O[C@@H]2C)cc1=O` was tested, and the “Delta Tm” value was 6.7.
With `Cc1c2oc3c(C)c(O)c(N)c(C(=O)N[C@@H]4C(=O)N[C@H](C(C)C)C(=O)N5CCC[C@H]5C(=O)N(C)CC(=O)N(C)[C@@H](C(C)C)C(=O)O[C@@H]4C)c3nc-2c(C(=O)N[C@@H]2C(=O)N[C@H](C(C)C)C(=O)N3CCC[C@H]3C(=O)N(C)CC(=O)N(C)[C@@H](C(C)C)C(=O)O[C@@H]2C)c/c1=N/Cc1cccc(Oc2ccccc2)c1` the “Delta Tm” value was 5.3.
`COc1cc(C(=O)N[C@@H]2C(=O)N[C@H](C(C)C)C(=O)N3CCC[C@H]3C(=O)N(C)CC(=O)N(C)[C@@H](C(C)C)C(=O)O[C@@H]2C)c2nc3c(C(=O)N[C@@H]4C(=O)N[C@H](C(C)C)C(=O)N5CCC[C@H]5C(=O)N(C)CC(=O)N(C)[C@@H](C(C)C)C(=O)O[C@@H]4C)c(N)c(=O)c(C)c-3oc2c1C` was tested, and the “Delta Tm” value was 5.5.
For `CCCCCCCCCNc1c(C(=O)N[C@@H]2C(=O)N[C@H](C(C)C)C(=O)N3CCC[C@H]3C(=O)N(C)CC(=O)N(C)[C@@H](C(C)C)C(=O)O[C@@H]2C)c2nc3c(C(=O)N[C@@H]4C(=O)N[C@H](C(C)C)C(=O)N5CCC[C@H]5C(=O)N(C)CC(=O)N(C)[C@@H](C(C)C)C(=O)O[C@@H]4C)ccc(C)c3oc-2c(C)c1=O`, the “Delta Tm” value was 0.
With `CCCNc1c(C(=O)N[C@@H]2C(=O)N[C@H](C(C)C)C(=O)N3CCC[C@H]3C(=O)N(C)CC(=O)N(C)[C@@H](C(C)C)C(=O)O[C@@H]2C)c2nc3c(C(=O)N[C@@H]4C(=O)N[C@H](C(C)C)C(=O)N5CCC[C@H]5C(=O)N(C)CC(=O)N(C)[C@@H](C(C)C)C(=O)O[C@@H]4C)ccc(C)c3oc-2c(C)c1=O` the “Delta Tm” value was 1.5.
In the case of `CCCCCNc1c(C(=O)N[C@@H]2C(=O)N[C@H](C(C)C)C(=O)N3CCC[C@H]3C(=O)N(C)CC(=O)N(C)[C@@H](C(C)C)C(=O)O[C@@H]2C)c2nc3c(C(=O)N[C@@H]4C(=O)N[C@H](C(C)C)C(=O)N5CCC[C@H]5C(=O)N(C)CC(=O)N(C)[C@@H](C(C)C)C(=O)O[C@@H]4C)ccc(C)c3oc-2c(C)c1=O`, the “Delta Tm” value is reported as 0.
For `CCCCCCNc1c(C(=O)N[C@@H]2C(=O)N[C@H](C(C)C)C(=O)N3CCC[C@H]3C(=O)N(C)CC(=O)N(C)[C@@H](C(C)C)C(=O)O[C@@H]2C)c2nc3c(C(=O)N[C@@H]4C(=O)N[C@H](C(C)C)C(=O)N5CCC[C@H]5C(=O)N(C)CC(=O)N(C)[C@@H](C(C)C)C(=O)O[C@@H]4C)ccc(C)c3oc-2c(C)c1=O`, the “Delta Tm” value was 0.
`Cc1c2oc3c(C)c(OCc4ccc(Cl)c(Cl)c4)cc(C(=O)N[C@@H]4C(=O)N[C@H](C(C)C)C(=O)N5CCC[C@H]5C(=O)N(C)CC(=O)N(C)[C@@H](C(C)C)C(=O)O[C@@H]4C)c3nc-2c(C(=O)N[C@@H]2C(=O)N[C@H](C(C)C)C(=O)N3CCC[C@H]3C(=O)N(C)CC(=O)N(C)[C@@H](C(C)C)C(=O)O[C@@H]2C)c(N)c1=O` was tested, and the “Delta Tm” value was 0.
`Cc1c2oc3c(C)ccc(C(=O)N[C@@H]4C(=O)N[C@H](C(C)C)C(=O)N5CCC[C@H]5C(=O)N(C)CC(=O)N(C)[C@@H](C(C)C)C(=O)O[C@@H]4C)c3nc-2c(C(=O)N[C@@H]2C(=O)N[C@H](C(C)C)C(=O)N3CCC[C@H]3C(=O)N(C)CC(=O)N(C)[C@@H](C(C)C)C(=O)O[C@@H]2C)c(NCCCN)c1=O` was tested, and the “Delta Tm” value was 6.2.
With `Cc1c2oc3c(C)c(OCc4ccc(Cl)cc4)cc(C(=O)N[C@@H]4C(=O)N[C@H](C(C)C)C(=O)N5CCC[C@H]5C(=O)N(C)CC(=O)N(C)[C@@H](C(C)C)C(=O)O[C@@H]4C)c3nc-2c(C(=O)N[C@@H]2C(=O)N[C@H](C(C)C)C(=O)N3CCC[C@H]3C(=O)N(C)CC(=O)N(C)[C@@H](C(C)C)C(=O)O[C@@H]2C)c(N)c1=O` the “Delta Tm” value was 0.
With `CCCCCCOc1cc(C(=O)N[C@@H]2C(=O)N[C@H](C(C)C)C(=O)N3CCC[C@H]3C(=O)N(C)CC(=O)N(C)[C@@H](C(C)C)C(=O)O[C@@H]2C)c2nc3c(C(=O)N[C@@H]4C(=O)N[C@H](C(C)C)C(=O)N5CCC[C@H]5C(=O)N(C)CC(=O)N(C)[C@@H](C(C)C)C(=O)O[C@@H]4C)c(N)c(=O)c(C)c-3oc2c1C` the “Delta Tm” value was 1.
For `CCCOc1cc(C(=O)N[C@@H]2C(=O)N[C@H](C(C)C)C(=O)N3CCC[C@H]3C(=O)N(C)CC(=O)N(C)[C@@H](C(C)C)C(=O)O[C@@H]2C)c2nc3c(C(=O)N[C@@H]4C(=O)N[C@H](C(C)C)C(=O)N5CCC[C@H]5C(=O)N(C)CC(=O)N(C)[C@@H](C(C)C)C(=O)O[C@@H]4C)c(N)c(=O)c(C)c-3oc2c1C`, the “Delta Tm” value was 3.5.
`Cc1c2oc3c(C)c(OCc4ccc([N+](=O)[O-])cc4)cc(C(=O)N[C@@H]4C(=O)N[C@H](C(C)C)C(=O)N5CCC[C@H]5C(=O)N(C)CC(=O)N(C)[C@@H](C(C)C)C(=O)O[C@@H]4C)c3nc-2c(C(=O)N[C@@H]2C(=O)N[C@H](C(C)C)C(=O)N3CCC[C@H]3C(=O)N(C)CC(=O)N(C)[C@@H](C(C)C)C(=O)O[C@@H]2C)c(N)c1=O` was tested, and the “Delta Tm” value was 0.
In the case of `Cc1c2oc3c(C)ccc(C(=O)N[C@@H]4C(=O)N[C@H](C(C)C)C(=O)N5CCC[C@H]5C(=O)N(C)CC(=O)N(C)[C@@H](C(C)C)C(=O)O[C@@H]4C)c3nc-2c(C(=O)N[C@@H]2C(=O)N[C@H](C(C)C)C(=O)N3CCC[C@H]3C(=O)N(C)CC(=O)N(C)[C@@H](C(C)C)C(=O)O[C@@H]2C)c(NCCCCCCCCCCN)c1=O`, the “Delta Tm” value is reported as 6.6.
`CCCCCCCOc1cc(C(=O)N[C@@H]2C(=O)N[C@H](C(C)C)C(=O)N3CCC[C@H]3C(=O)N(C)CC(=O)N(C)[C@@H](C(C)C)C(=O)O[C@@H]2C)c2nc3c(C(=O)N[C@@H]4C(=O)N[C@H](C(C)C)C(=O)N5CCC[C@H]5C(=O)N(C)CC(=O)N(C)[C@@H](C(C)C)C(=O)O[C@@H]4C)c(N)c(=O)c(C)c-3oc2c1C` was tested, and the “Delta Tm” value was 0.
For `Cc1c2oc3c(C)c(O)c(N)c(C(=O)N[C@@H]4C(=O)N[C@H](C(C)C)C(=O)N5CCC[C@H]5C(=O)N(C)CC(=O)N(C)[C@@H](C(C)C)C(=O)O[C@@H]4C)c3nc-2c(C(=O)N[C@@H]2C(=O)N[C@H](C(C)C)C(=O)N3CCC[C@H]3C(=O)N(C)CC(=O)N(C)[C@@H](C(C)C)C(=O)O[C@@H]2C)c/c1=N/Cc1ccco1`, the “Delta Tm” value was 5.8.
For `CCCCCCCCC/N=c1/cc(C(=O)N[C@@H]2C(=O)N[C@H](C(C)C)C(=O)N3CCC[C@H]3C(=O)N(C)CC(=O)N(C)[C@@H](C(C)C)C(=O)O[C@@H]2C)c2nc3c(C(=O)N[C@@H]4C(=O)N[C@H](C(C)C)C(=O)N5CCC[C@H]5C(=O)N(C)CC(=O)N(C)[C@@H](C(C)C)C(=O)O[C@@H]4C)c(N)c(O)c(C)c3oc-2c1C`, the “Delta Tm” value was 1.1.
For `CCOc1cc(C(=O)N[C@@H]2C(=O)N[C@H](C(C)C)C(=O)N3CCC[C@H]3C(=O)N(C)CC(=O)N(C)[C@@H](C(C)C)C(=O)O[C@@H]2C)c2nc3c(C(=O)N[C@@H]4C(=O)N[C@H](C(C)C)C(=O)N5CCC[C@H]5C(=O)N(C)CC(=O)N(C)[C@@H](C(C)C)C(=O)O[C@@H]4C)c(N)c(=O)c(C)c-3oc2c1C`, the “Delta Tm” value was 5.9.
For `Cc1c2oc3c(C)ccc(C(=O)N[C@@H]4C(=O)N[C@H](C(C)C)C(=O)N5CCC[C@H]5C(=O)N(C)CC(=O)N(C)[C@@H](C(C)C)C(=O)O[C@@H]4C)c3nc-2c(C(=O)N[C@@H]2C(=O)N[C@H](C(C)C)C(=O)N3CCC[C@H]3C(=O)N(C)CC(=O)N(C)[C@@H](C(C)C)C(=O)O[C@@H]2C)c(NCCCCCCCCN)c1=O`, the “Delta Tm” value was 0.3.
